This note sets out measurements from the array DNA melting data of Ke et al. (doi:10.1101/2024.01.08.574731).

Data set [1] can be described thus: folding enthalpy; higher = less favourable; fluorescence melt of hairpins on a sequencing array, two-state fit. As to conditions: sodium 0.088 M. The procedure, abridged: (§1)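 Cy3 fluorescence of library hairpins on a sequenced MiSeq flow cell, with annealed Cy3 and quencher oligos, was imaged in 50 mM Na-HEPES pH 8.0, 25 mM NaCl in 2.5 °C steps up to 60 °C. Signals were normalised to pre-quench Cy3 and to control variants. Melting temperature and folding enthalpy came from bootstrapped two-state fits, inverse-variance combined over four replicates. Fitted temperatures were raised by 9.35 °C to match UV melts.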

Data set [2] can be described thus: melting temperature; fluorescence melt of hairpins on a sequencing array, two-state fit, raised by 9.35 °C to match UV melts. Particulars: sodium 0.088 M. The procedure, abridged: as §1

Regarding GAAGTAGGAAACTACTTC (((((((....))))))), in data set [1], the folding enthalpy is -42.6 kcal/mol. Also, the Tm in data set [2] was determined as 52.5 °C.

On to GAAGTCGGAAACGACTTC (((((((....))))))), for which the folding enthalpy in data set [1] is -36.4 kcal/mol. Besides, in data set [2], the Tm is 66 °C.

As for GAAGTCGGAAACGGCTTC ((((.((....)).)))), the folding enthalpy in data set [1] was -39.7 kcal/mol. Moreover, the Tm in data set [2] stood at 54.5 °C.

Regarding GAAGTGCGAAAGCAGTTC (((.(((....))).))), in data set [1], the folding enthalpy was -33.5 kcal/mol. The Tm in data set [2] amounted to 57.5 °C.

For GAAGTGCGAAAGCATTTC (((.(((....))).))), the folding enthalpy in data set [1] is -23.5 kcal/mol. The Tm in data set [2] turned out to be 51 °C.

Turning to GAAGTGGAAACACTTC ((((((....)))))), the folding enthalpy in data set [1] was -33.7 kcal/mol. Also, in data set [2], the Tm amounted to 54 °C.

Regarding GAAGTGGGAAACCACCTC ((.((((....)))).)), the folding enthalpy in data set [1] is -13.7 kcal/mol. In data set [2], the Tm is 32.2 °C.

For GAAGTTGAAAAACTTC ((((((....)))))), the folding enthalpy in data set [1] was -28.1 kcal/mol. Moreover, in data set [2], the Tm was determined as 48.5 °C.

As for GAAGTTGGAAACGATTTC (((.(.(....).).))), the folding enthalpy in data set [1] is -20.9 kcal/mol. Besides, the Tm in data set [2] turned out to be 36.7 °C.

GAATAACGAAAGTTCTTC (((.(((....))).))): the folding enthalpy in data set [1] is -20.7 kcal/mol. In addition, the Tm in data set [2] stood at 32.2 °C.

For the sequence GAATAACGAAAGTTGTTC (((.(((....))).))), the folding enthalpy in data set [1] was -31 kcal/mol. Moreover, the Tm in data set [2] was found to be 45.5 °C.

GAATAAGCGAAAGCTTTC (((..(((....)))))): the folding enthalpy in data set [1] was -9.51 kcal/mol. Besides, in data set [2], the Tm amounted to 25.7 °C.

On to GAATACCGAAAGGTGTTC (((.(((....))).))), for which, in data set [1], the folding enthalpy is -40.3 kcal/mol. The Tm in data set [2] was found to be 51.2 °C.

Take GAATACCGAAAGGTTTTC (((.(((....))).))): the folding enthalpy in data set [1] was -25.7 kcal/mol. In data set [2], the Tm stood at 39.5 °C.

On to GAATACGAAAGTACTTC ((((((....))).))), for which, in data set [1], the folding enthalpy was -17 kcal/mol. The Tm in data set [2] is 30.2 °C.

GAATACGAAAGTAGCTTC ((((((....)))..))): the folding enthalpy in data set [1] was -16.4 kcal/mol. Besides, the Tm in data set [2] came out at 33.9 °C.

Turning to GAATAGCCGAAAGGCTTC (((..(((....)))))), the folding enthalpy in data set [1] is -7.5 kcal/mol. Also, the Tm in data set [2] stood at 25.5 °C.

In the case of GAATAGCGAAAGCTTTC (((.(((....)))))), the folding enthalpy in data set [1] was -11.6 kcal/mol. Besides, in data set [2], the Tm came out at 33.7 °C.

GAATAGGGAAACCTGTTC (((.(((....))).))): in data set [1], the folding enthalpy was -30.6 kcal/mol. In addition, in data set [2], the Tm is 38.2 °C.

Take GAATCACGAAAGTGGTTC (((.(((....))).))): the folding enthalpy in data set [1] was -40.3 kcal/mol. In addition, the Tm in data set [2] came out at 53.2 °C.

Consider GAATCAGGAAACTGACTC ((.((((....)))).)), for which the folding enthalpy in data set [1] was -17.3 kcal/mol. For the same sequence, in data set [2], the Tm was determined as 28.7 °C.

On to GAATCCCGAAAGGGTTTC (((.(((....))).))), for which, in data set [1], the folding enthalpy was -23.6 kcal/mol. Besides, the Tm in data set [2] amounted to 45.6 °C.

For GAATCCGAAAGGAATTC ((((((....))).))), the folding enthalpy in data set [1] is -23.6 kcal/mol. Moreover, in data set [2], the Tm turned out to be 39.7 °C.

Regarding GAATCCGAAAGGACTTC ((((((....))).))), the folding enthalpy in data set [1] is -19.4 kcal/mol. Further, the Tm in data set [2] amounted to 35.8 °C.

For GAATCCGAAAGGATTTC ((((((....))).))), the folding enthalpy in data set [1] is -13.8 kcal/mol. In data set [2], the Tm stood at 48.6 °C.

On to GAATCCGGAAACAGATTC (((((.(....).))))), for which the folding enthalpy in data set [1] is -19.5 kcal/mol. Further, the Tm in data set [2] amounted to 31.3 °C.

Regarding GAATCCGGAAACGAATTC ((((.((....)).)))), the folding enthalpy in data set [1] was -21.1 kcal/mol. Moreover, in data set [2], the Tm amounted to 34.1 °C.

On to GAATCGCGAAAGCGGTTC (((.(((....))).))), for which the folding enthalpy in data set [1] is -30.3 kcal/mol. The Tm in data set [2] was found to be 61.7 °C.

Take GAATCGGGAAACCAATTC ((((.((....)).)))): the folding enthalpy in data set [1] is -16.3 kcal/mol. The Tm in data set [2] worked out at 28.4 °C.

For the sequence GAATCGGGAAACCGGTTC (((.(((....))).))), the folding enthalpy in data set [1] is -35.8 kcal/mol. Further, the Tm in data set [2] was determined as 50.2 °C.

In the case of GAATCGGGAAACTGATTC (((((.(....).))))), in data set [1], the folding enthalpy was -38.9 kcal/mol. For the same sequence, the Tm in data set [2] is 45.5 °C.

GAATCTGAAAAGATTC ((((((....)))))): in data set [1], the folding enthalpy is -36.8 kcal/mol. Further, the Tm in data set [2] was 49.8 °C.

As to GAATCTGGAAACAGATTC (((((((....))))))), in data set [1], the folding enthalpy was -49.8 kcal/mol. Moreover, the Tm in data set [2] turned out to be 55.6 °C.

With GAATGAGGAAACTCATTC (((((((....))))))), the folding enthalpy in data set [1] was -37.3 kcal/mol. Moreover, the Tm in data set [2] is 52.8 °C.

As to GAATGCGAAAGCACTTC ((((((....))).))), in data set [1], the folding enthalpy is -16.2 kcal/mol. For the same sequence, the Tm in data set [2] was determined as 40.9 °C.

Regarding GAATGCGAAAGCAGGTTC ((((((....)))..))), in data set [1], the folding enthalpy is -8.65 kcal/mol. Moreover, in data set [2], the Tm is 30.4 °C.

Take GAATGCGAAAGCAGTTC ((((((....))).))): in data set [1], the folding enthalpy was -13.9 kcal/mol. For the same sequence, the Tm in data set [2] was determined as 41.8 °C.

Consider GAATGGGGAAACCCACTC ((.((((....)))).)), for which the folding enthalpy in data set [1] was -13.1 kcal/mol. The Tm in data set [2] turned out to be 30 °C.

Regarding GAATGTGGAAACATGTTC (((..((....))..))), the folding enthalpy in data set [1] was -18.7 kcal/mol. In addition, the Tm in data set [2] was 31.4 °C.

Take GAATTAGAAATAATTC ((((((....)))))): in data set [1], the folding enthalpy was -18.5 kcal/mol. Moreover, the Tm in data set [2] is 33.3 °C.

Consider GAATTAGGAAACTAATTC (((((((....))))))), for which the folding enthalpy in data set [1] is -38.8 kcal/mol. For the same sequence, the Tm in data set [2] came out at 46.9 °C.

Regarding GAATTCCGAAAGGAGTTC (((.(((....))).))), the folding enthalpy in data set [1] is -33.6 kcal/mol. The Tm in data set [2] worked out at 49 °C.

GAATTGAAAAATTC (((((....))))): the folding enthalpy in data set [1] was -13.5 kcal/mol. Also, the Tm in data set [2] worked out at 31.7 °C.

On to GAATTGCGAAAGCAGTTC (((.(((....))).))), for which the folding enthalpy in data set [1] was -30.3 kcal/mol. The Tm in data set [2] was 51.5 °C.

Turning to GAATTGGAAACAATTC ((((((....)))))), the folding enthalpy in data set [1] was -35.6 kcal/mol. For the same sequence, the Tm in data set [2] was 47.3 °C.

With GAATTGGGAAACCAACTC ((.((((....)))).)), the folding enthalpy in data set [1] was -10.9 kcal/mol. Besides, the Tm in data set [2] was 26 °C.

For the sequence GAATTGGGAAACTGATTC ((((..(....)..)))), the folding enthalpy in data set [1] is -13.2 kcal/mol. The Tm in data set [2] amounted to 25.6 °C.

GAATTTGGAAACAAGTTC (((.(((....))).))): the folding enthalpy in data set [1] is -28.8 kcal/mol. Also, the Tm in data set [2] was 33.8 °C.

For the sequence GAATTTGGAAACGAATTC (((((.(....).))))), the folding enthalpy in data set [1] was -35.8 kcal/mol. The Tm in data set [2] stood at 38.8 °C.

Regarding GACAAACCGAAAGGTGTC (((..(((....)))))), in data set [1], the folding enthalpy is -19.8 kcal/mol. For the same sequence, the Tm in data set [2] was determined as 43.2 °C.

As to GACAAACGAAAGTTAGTC (((.(((....))).))), the folding enthalpy in data set [1] was -30.9 kcal/mol. For the same sequence, in data set [2], the Tm amounted to 44.3 °C.

For GACAAAGGAAACTTCGTC (((.(((....))).))), the folding enthalpy in data set [1] is -17 kcal/mol. Besides, the Tm in data set [2] turned out to be 26.7 °C.

As for GACAAAGGAAACTTTGCC (.(((((....))))).), the folding enthalpy in data set [1] is -21.6 kcal/mol. Besides, in data set [2], the Tm came to 33.3 °C.

As to GACAACGAAAGTTAGTC ((((((....))).))), the folding enthalpy in data set [1] is -24.7 kcal/mol. In data set [2], the Tm worked out at 42.4 °C.

Take GACAACGAAAGTTCGGTC ((((((....)))..))): the folding enthalpy in data set [1] is -17.7 kcal/mol. The Tm in data set [2] was 30.7 °C.
